# Measured values as given in ChEMBL document CHEMBL4190305, “Dioxomorpholines and Derivatives from a Marine-Facultative Aspergillus Species” (J Nat Prod, 2017).
# Calls of active or inactive are those of the source. No cut-off for these calls is given here.
# Assays:
# [1] = organism: Homo sapiens; assay: Inhibition of Pgp in human A549/DXR cells assessed as reduction in calcein-AM efflux after 1 hr by fluorescence assay
# [2] = tested on: HCT-116; assay: Cytotoxicity against human HCT116 cells harboring wild type p53 assessed as reduction in cell viability after 72 hrs by CellTiter 96 AQueous one solution cell proliferation assay; type: cell-based; conditions: HCT-116, 72 h
# In short: (§1)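 Cells seeded at 3000–4000 per well and grown 20 h, then medium replaced by 10% fetal bovine serum medium with test compound for 72 h. Viability read by MTS-type (CellTiter 96 AQueous One) absorbance at 490 nm, relative to untreated control cells; triplicate wells per condition.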
# [3] = organism: Homo sapiens; assay: Cytotoxicity against human A549/DXR cells assessed as reduction in cell viability after 72 hrs by CellTiter 96 AQueous one solution cell proliferation assay; type: functional, cell-based
# In short: as §1
# [4] = tested on: A549; assay: Inhibition of calcein-AM efflux in human A549 cells at 10 uM after 1 hr by fluorescence assay; type: functional, cell-based
# In short: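 Vybrant multidrug resistance kit: 500 000 cells/well cultured overnight, triplicate cultures pretreated 1 h with compound (verapamil 50 μg/mL, cyclosporine A 25 μg/mL as positive controls), then 0.25 μM calcein-AM for 30 min. Cells washed twice in cold medium; intracellular calcein fluorescence read at ex 494/em 517 nm, expressed as percent calcein retention.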
# [5] = tested on: MDA-MB-231; assay: Potentiation of doxorubicin-induced cytotoxicity against p53 CRISPR-Cas9 knockout human MDA-MB-231 cells assessed as decrease in cell viability at 10 uM after 72 hrs by CellTiter 96 AQueous one solution cell proliferation assay; type: functional, cell-based
# In short: (§2)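 Seeded 3000–4000 cells/well, 20 h growth, then a range of doxorubicin concentrations alone or combined with 10 μM compound in 10% FBS medium for 72 h (DMSO vehicle). Viability by CellTiter 96 AQueous One at 490 nm versus untreated cells; triplicate wells, mean ± SEM of three independent experiments.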
# [6] = tested on: A549; assay: Cytotoxicity against human A549 cells assessed as reduction in cell viability after 72 hrs by CellTiter 96 AQueous one solution cell proliferation assay; type: cell-based; conditions: A549, 72 h
# In short: as §1
# [7] = tested on: A549; assay: Potentiation of doxorubicin-induced cytotoxicity against human A549 cells assessed as decrease in cell viability at 10 uM after 72 hrs by CellTiter 96 AQueous one solution cell proliferation assay; type: functional, cell-based
# In short: as §2
# [8] = tested on: U2OS; assay: Cytotoxicity against human U2OS cells assessed as reduction in cell viability after 72 hrs by CellTiter 96 AQueous one solution cell proliferation assay; type: cell-based
# In short: as §1
# [9] = tested on: MDA-MB-231; assay: Cytotoxicity against human MDA-MB-231 cells harboring p53 R280K mutant assessed as reduction in cell viability after 72 hrs by CellTiter 96 AQueous one solution cell proliferation assay; type: cell-based; conditions: MDA-MB-231, 72 h
# In short: as §1
# [10] = tested on: HCT-116; assay: Cytotoxicity against p53 null human HCT116 cells assessed as reduction in cell viability after 72 hrs by CellTiter 96 AQueous one solution cell proliferation assay; type: cell-based; conditions: HCT-116, 72 h
# In short: as §1
# [11] = tested on: U2OS; assay: Potentiation of doxorubicin-induced cytotoxicity against human U2OS cells assessed as decrease in cell viability at 10 uM after 72 hrs by CellTiter 96 AQueous one solution cell proliferation assay; type: functional, cell-based
# In short: as §2
# [12] = tested on: SAOS-2; assay: Potentiation of doxorubicin-induced cytotoxicity against p53 null human Saos2 cells assessed as decrease in cell viability at 10 uM after 72 hrs by CellTiter 96 AQueous one solution cell proliferation assay; type: functional, cell-based
# In short: as §2
SMILES,inhibition [1],IC50 [2] [µM],Activity [3],inhibition [4],Activity [5],IC50 [6] [µM],Activity [7],IC50 [8] [µM],IC50 [9] [µM],IC50 [10] [µM],Activity [11],Activity [12]
C=CC(C)(C)[C@]1(C[C@H](NC(=O)[C@@H](O)Cc2ccccc2)C(=O)O)C(=O)Nc2c(O)cccc21,Dose-dependent effect,> 50,Dose-dependent effect,Active,Active,> 50,Active,> 50,> 50,> 50,Active,Active
C=CC(C)(C)c1[nH]c2ccccc2c1C[C@H](NC(=O)[C@@H](O)Cc1ccccc1)C(=O)O,Dose-dependent effect,> 50,Dose-dependent effect,Active,Active,> 50,Active,> 50,> 50,> 50,Active,Active
C=CC(C)(C)[C@]12Nc3c(O)cccc3[C@@]1(O)C[C@H]1C(=O)O[C@@H](Cc3ccccc3)C(=O)N12,Dose-dependent effect,> 50,Dose-dependent effect,Active,Active,> 50,Active,> 50,> 50,> 50,Active,Active
